In ChEMBL document CHEMBL2069194, “Synthesis of sulfur containing dihydro-pyrrolo derivatives and their biological evaluation as antioxidants” (Bioorg Med Chem, 2012) one finds Activity and inhibition data, which are given here for 14 molecules.

In assay [1] the test system is Radical scavenging activity. Nature of the assay: Antioxidant activity assessed as reduction of DPPH radical generation at 50 uM incubated for 20 mins at room temperature. It is filed as functional. The arrangement: scale not given: the % may be the effect or the level left. The method, boiled down: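 DPPH radical interaction in ethanol, compound final 50 µM (equimolar with DPPH); ethanol as control. Absorbance at 517 nm read after 20 min at room temperature.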
In general terms: Loss of DPPH colour is used to gauge radical scavenging.

For a further assay, the system named is Glycine max. Kind of assay: Inhibition of soybean lipoxygenase using sodium linoleate substrate at 100 uM. Summed up:
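Soybean lipoxygenase (0.2 mL of 1/9 × 10^-4 w/v solution in saline) incubated at room temperature with compound in ethanol and sodium linoleate 100 µM. Conversion to 13-hydroperoxylinoleic acid recorded at 234 nm, compared against caffeic acid 600 µM as standard inhibitor.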

A short description of assay [2]: Antioxidant activity assessed as inhibition of linoleic acid peroxidation at 100 uM by AAPH assay by UV spectrometry. It is filed as functional. The method, boiled down: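 Linoleic acid dispersion (10 µL of 16 mM) in 0.05 M phosphate buffer pH 7.4 at 37 °C; oxidation started under air by adding 50 µL of 40 mM AAPH, with 10 µL aliquots of compound present. Conjugated diene hydroperoxide formation followed as rise in absorbance at 234 nm; blank run contained same DMSO level.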

Calls of active or inactive are those of the source. The rule behind the calls is not given here.

As to `CCSC1=N[C@H](C(=O)OC)[C@@H]2C(=O)N(c3ccccc3)C(=O)[C@H]12` (relative stereo), the result in assay [1] was inactive. The results for the inhibition (in the assay on Glycine max; in assay [2]) were 26% and 89%, respectively.
In the case of `COC(=O)[C@@H]1N=C(SC(C)C)[C@H]2C(=O)N(c3ccccc3)C(=O)[C@H]21` (relative stereo), the Activity in assay [1] stood at 12%. The inhibition worked out at 49% in the assay on Glycine max and 89% in assay [2].
On to `Cc1c(C)c2c(c(C)c1O)CCC(C)(C(=O)O)O2` (stereo not drawn), for which the inhibition in assay [2] came out at 63%.
As for `COC(=O)[C@H]1N=C(SC(C)C)[C@H]2C(=O)N(c3ccccc3)C(=O)[C@H]21` (relative stereo), the Activity in assay [1] stood at 13%. Moreover, the inhibition in the assay on Glycine max was 44%; in assay [2] it was 72%.
`COC(=O)[C@@H]1N=C(SC)[C@H]2C(=O)N(c3ccccc3)C(=O)[C@H]21` (relative stereo): the Activity in assay [1] stood at 26%. Moreover, the inhibition stood at 51% in the assay on Glycine max and 93% in assay [2].
For `COC(=O)[C@H]1N=C(SCc2ccccc2)[C@H]2C(=O)N(c3ccccc3)C(=O)[C@H]21` (relative stereo), in that order: 11%, 73% and 76%.
For `COC(=O)[C@@H]1N=C(SCc2ccccc2)[C@H]2C(=O)N(c3ccccc3)C(=O)[C@H]21` (relative stereo), in that order: 15%, 83% and 98%.
For `CCCCSC1=N[C@H](C(=O)OC)[C@@H]2C(=O)N(c3ccccc3)C(=O)[C@H]12` (relative stereo), in that order: 7%, 56% and 89%.
Regarding `CCCCSC1=N[C@@H](C(=O)OC)[C@@H]2C(=O)N(c3ccccc3)C(=O)[C@H]12` (relative stereo), the Activity in assay [1] was determined as 11%. For the same molecule, the inhibition came out at 91% with Glycine max and 82% in assay [2].
Take `CC(Cc1ccc(O)c(O)c1)C(C)Cc1ccc(O)c(O)c1` (stereo not drawn): the Activity in assay [1] was determined as 81%. Also, the inhibition with Glycine max amounted to 64%.
As for `COC(=O)[C@H]1N=C(SC)[C@H]2C(=O)N(c3ccccc3)C(=O)[C@H]21` (relative stereo), the Activity in assay [1] was 8%. In addition, the inhibition in assay [2] stood at 84%.
On to `CCCSC1=N[C@H](C(=O)OC)[C@@H]2C(=O)N(c3ccccc3)C(=O)[C@H]12` (relative stereo), for which, in assay [1], the Activity was 9%. The inhibition in the assay with Glycine max came to 39%; in assay [2] it was 86%.
For `CCCSC1=N[C@@H](C(=O)OC)[C@@H]2C(=O)N(c3ccccc3)C(=O)[C@H]12` (relative stereo), in that order: 7%, 43% and 86%.
For `CCSC1=N[C@@H](C(=O)OC)[C@@H]2C(=O)N(c3ccccc3)C(=O)[C@H]12` (relative stereo), in that order: 11%, 81% and 91%.

The term inhibition denotes how much of the control response was suppressed.
